High-throughput results: PubChem BioAssay, several laboratories
MsrA inh: inhibits bovine methionine sulfoxide reductase A; inhibition, % at 15.5 µM; purified bovine MsrA, absorbance read-out; actives 0.75% (n = 360,000); AID 651718; in the data active means inhibition above about 4.5%;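 further: 0% = vehicle wells with enzyme and 100% = reference inhibitor wells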
ARFGAP1 inh: inhibitors of rat ARFGAP1; inhibition, % at 16.5 µM; Q62848; AID 651572; Arfgap1-stimulated ARF1 GTP hydrolysis, GDP FP detection; actives 0.26% (n = 360,000);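 active means inhibition above a per-plate limit, mean inhibition of low control wells plus 3 SD, cut at about 25% in these data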;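 further: 0% = DMSO wells with enzyme and 100% = wells lacking Arfgap1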
Target sequence (Q62848 1-136 limits assumed): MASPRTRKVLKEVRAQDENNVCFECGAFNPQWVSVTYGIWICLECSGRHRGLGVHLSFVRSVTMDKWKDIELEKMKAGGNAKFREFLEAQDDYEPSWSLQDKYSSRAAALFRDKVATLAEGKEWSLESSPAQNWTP
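Repeats: one replicate per compound; assay system: rat Arfgap1 catalytic domain, aa 1-136; times: enzyme reaction 120 min at 25 °C after 20 min preincubation; detection: FP of antibody-bound GDP Alexa 633 tracer, ex 620/em 688 nm; benchmarks: high control wells lacking Arfgap1, low control full reaction with DMSO; reagent: human ARF1(Δ1-17)-GTP substrate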
MsrA act: activators of bovine methionine sulfoxide reductase A; purified bovine MsrA, absorbance read-out; activation, % at 10.6 µM; actives 0.3% (n = 360,000); AID 602163; in the data active means activation above about 7.5%;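 further: 0% = vehicle and 100% = reference activator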
ASAP1 inh: ASAP1 ArfGAP inhibition; inhibition, % at 16.5 µM; Q9ULH1; actives 0.19% (n = 360,000); ASAP1-stimulated ARF1 GTP hydrolysis, GDP FP detection; in the data active means inhibition above about 25%;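 further: 0% = vehicle with enzyme and substrate and 100% = no enzyme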
Rev-erbA mod: modulators of human Rev-erb alpha DNA binding; Rev-erbα–FITC-DNA binding, fluorescence polarization, 90 min; P20393; actives 0.79% (n = 370,000); activity, % at 10 µM;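 active means activity above about 14%, limit read from the data; passing the limit was not always enough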;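 further: 0% = DMSO wells with 35 nM protein and 100% = DMSO wells with 750 nM protein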
sPLA2-III inh: Inhibits HGIII-sPLA2 liposome hydrolysis, primary screen. actives 0.56% (n = 370,000). inhibition, % at 12.2 µM. Q9NZ20. QFRET BODIPY PC-A2 liposome hydrolysis, fluorescence;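 active means inhibition above mean plus 3 SD of compounds lying within the high and low control bounds, cut at about 19% in these data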;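 further: 0% = median of test compound wells and 100% = no enzyme DMSO wells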
Target sequence (Q9NZ20 whole entry, looked up): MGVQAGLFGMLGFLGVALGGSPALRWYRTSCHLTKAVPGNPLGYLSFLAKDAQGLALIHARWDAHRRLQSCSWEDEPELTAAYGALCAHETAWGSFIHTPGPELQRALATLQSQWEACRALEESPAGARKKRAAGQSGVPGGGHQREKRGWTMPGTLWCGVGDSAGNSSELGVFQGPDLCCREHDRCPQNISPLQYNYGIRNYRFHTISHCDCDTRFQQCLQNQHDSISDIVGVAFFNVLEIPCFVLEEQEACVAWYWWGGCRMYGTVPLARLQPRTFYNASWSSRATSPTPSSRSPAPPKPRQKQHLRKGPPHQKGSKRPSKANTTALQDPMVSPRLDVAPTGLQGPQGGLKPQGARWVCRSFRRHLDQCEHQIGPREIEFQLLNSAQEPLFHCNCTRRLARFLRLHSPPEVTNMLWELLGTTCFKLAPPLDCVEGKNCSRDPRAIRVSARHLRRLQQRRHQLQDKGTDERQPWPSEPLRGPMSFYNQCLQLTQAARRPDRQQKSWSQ
sPLA2 confirm: human GIII-sPLA2 inhibition, confirmation; shares compounds with sPLA2-III inh; recombinant hGIII-sPLA2, BODIPY PC-A2 QFRET fluorescence; inhibition, % at 12.2 µM; actives 34% (n = 2,000);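 active means mean inhibition across triplicates above the hit cutoff set in the earlier primary screen, cut at about 19% in these data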;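 further: 0% = enzyme with DMSO and 100% = DMSO wells lacking enzyme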
535nm interf: optically interferes with 535nm fluorescence in sPLA2 counter-screen | actives 8.5% (n = 2,000) | shares compounds with sPLA2-III inh | AID 743282 | inhibition, % at 12.2 µM | BODIPY FL product fluorescence interference, QFRET;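 active means average inhibition above the solvent-only control mean plus 3 SD, cut at about 6% in these data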;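 further: 0% = DMSO with substrate plus product and 100% = DMSO with substrate alone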
BODIPY interf DR: counter-screen for HGIII-sPLA2 inhibitors: 535nm fluorescence interference, dose response | 240 tested, under 10 active | shares compounds with sPLA2-III inh | IC50, µM | BODIPY FL product fluorescence interference, cell-free;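 active means IC50 at or below 10 µM; inactive means IC50 above 10 µM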
Numbers without * were called inactive. Shown are actives, neighbours in structure and some others; about 2.7% of the full set was active somewhere.

For COc1cc(C(=O)NC(=S)NNC(=O)c2cnccn2)cc(OC)c1OC the results were MsrA inh 2, ARFGAP1 inh 0, MsrA act -4, ASAP1 inh 0, Rev-erbA mod -1, sPLA2-III inh 21*, sPLA2 confirm 10 and 535nm interf -6.
`O=C(N/N=C/c1ccc([N+](=O)[O-])s1)c1ccccc1` gave MsrA inh 2, ARFGAP1 inh 6, MsrA act 6, ASAP1 inh 8, Rev-erbA mod -5 and sPLA2-III inh -2.
`CC1CN(Cc2ccccc2Cl)CC(C)O1` (stereo not drawn) gave MsrA inh 0, ARFGAP1 inh 5, MsrA act -3, ASAP1 inh -2, Rev-erbA mod 5, sPLA2-III inh 19*, sPLA2 confirm -1 and 535nm interf -10.
Screening COc1ccc(C(NC(C)=O)c2nccc3cc(OC)c(OC)cc23)cc1OC (stereo not drawn) returned MsrA inh 0, ARFGAP1 inh 7, MsrA act 0, ASAP1 inh 6, Rev-erbA mod -4, sPLA2-III inh 20*, sPLA2 confirm 4 and 535nm interf -2.
Screening O=c1c(-c2ccco2)nc2ccccc2n1C(CCc1ccccc1)c1nc2ccccc2[nH]1 (stereo not drawn) returned MsrA inh 0, ARFGAP1 inh -7, ASAP1 inh 10, Rev-erbA mod 10 and sPLA2-III inh 4.
Screening N=c1c2c(ccn1Cc1ccccc1)Oc1ccc3ccccc3c1C2c1ccccc1 (stereo not drawn) returned Rev-erbA mod -4 and sPLA2-III inh -4.
O=C(CN1C(=O)/C(=C/c2ccccc2)SC1=S)NNC(=O)c1ccccc1O was read as MsrA inh 1, ARFGAP1 inh 8, MsrA act -3, ASAP1 inh 10, Rev-erbA mod 0, sPLA2-III inh 20*, sPLA2 confirm 15 and 535nm interf -4.
For C[C@H](O)[C@@H]1CN2CCc3ccc(N4CCOCC4)cc3[C@@H]2C[C@@H]1N(C)CC1CCCCC1 the results were Rev-erbA mod 3 and sPLA2-III inh 6.
For CC(C)(C)c1ccc(OCCCCCCN2CCNCC2)cc1 the results were MsrA inh 0, ARFGAP1 inh -5, MsrA act -1, ASAP1 inh -2, Rev-erbA mod 3, sPLA2-III inh 23*, sPLA2 confirm -6 and 535nm interf -44.
Screening S=c1[nH]nc2ccccn12 returned MsrA inh 0, ARFGAP1 inh -2, MsrA act 0, ASAP1 inh -3, Rev-erbA mod 2 and sPLA2-III inh 7.
For CC(C)NC(=S)N/N=C/c1cc(Br)ccc1O the results were MsrA inh 2, ARFGAP1 inh 2, MsrA act -4, ASAP1 inh 3, Rev-erbA mod -4, sPLA2-III inh 29*, sPLA2 confirm 5 and 535nm interf 5.
For CN(C)c1ccc(/C=C(\C#N)c2ccccc2)cc1 the results were MsrA act -2.
`CCCc1cc(C(=O)NNC(=S)NCC2CCCO2)cs1` (stereo not drawn) gave MsrA inh 2, ARFGAP1 inh 4, MsrA act -2, ASAP1 inh 6, Rev-erbA mod -5, sPLA2-III inh 23*, sPLA2 confirm 12 and 535nm interf 3.
For COC(=O)c1ccc(C2/C(=C(\O)c3ccc4c(c3)OCCO4)C(=O)C(=O)N2CCCN2CCOCC2)cc1 (stereo not drawn) the results were MsrA inh 1, ARFGAP1 inh -11, MsrA act 2, ASAP1 inh 0, Rev-erbA mod -3 and sPLA2-III inh 2.
`Fc1cccc(Cn2ccc3ccc(-c4ccc5ccn(Cc6cccc(F)c6)c5c4)cc32)c1` gave Rev-erbA mod 3 and sPLA2-III inh 1.
COc1ccccc1Cc1c(-c2ccccc2)nc2c3ccccc3ccn12 was read as MsrA inh 0, ARFGAP1 inh 3, ASAP1 inh -4, Rev-erbA mod 0 and sPLA2-III inh 4.
Screening O=C(C(=O)N1CCN(S(=O)(=O)c2cccc(C(F)(F)F)c2)CC1)c1cccc(C(F)(F)F)c1 returned MsrA inh 1, ARFGAP1 inh 6, ASAP1 inh 5, Rev-erbA mod -1 and sPLA2-III inh 14.
`COCCCNC(=O)CN1C(=O)CSc2ncccc21` gave MsrA inh 1, ARFGAP1 inh -2, MsrA act -2, ASAP1 inh -8, Rev-erbA mod -1, sPLA2-III inh 19*, sPLA2 confirm 1 and 535nm interf -6.
`CCOc1cc(N2CCOCC2)c(OCC)cc1NC(=O)c1ccc(OCc2c(C)noc2C)c(OC)c1` gave MsrA inh 1, ARFGAP1 inh -6, MsrA act -1, ASAP1 inh 3, Rev-erbA mod 2, sPLA2-III inh 20*, sPLA2 confirm 4 and 535nm interf -30.
`O=C(OCc1nc2ccccc2s1)c1cc2ccccc2oc1=O` gave MsrA inh 2, ARFGAP1 inh 15, ASAP1 inh 21, Rev-erbA mod -1, sPLA2-III inh 22*, sPLA2 confirm 9 and 535nm interf -8.
`COc1ccc(NC(=O)/C=C/c2c(Cl)nc3ccccn23)cc1` gave MsrA inh 2, ARFGAP1 inh 2, MsrA act -4, ASAP1 inh 14, Rev-erbA mod -4 and sPLA2-III inh 0.
`Cc1cc(C(=O)NNC(=S)NC(=O)/C=C/c2ccccc2Cl)n[nH]1` gave MsrA inh 2, ARFGAP1 inh 2, MsrA act -8, ASAP1 inh -8, Rev-erbA mod 3, sPLA2-III inh 26*, sPLA2 confirm 42*, 535nm interf -4 and BODIPY interf DR >122.
COc1cc(NC(C)CCCN)c2nc(C)ccc2c1Oc1ccc(F)cc1 (stereo not drawn) was read as MsrA inh 0, ARFGAP1 inh -10, MsrA act -1, ASAP1 inh -12, Rev-erbA mod 10 and sPLA2-III inh 2.
Screening Cc1cc(C(=O)CN2CCC(C)CC2)c(C)n1-c1ccccc1F returned MsrA inh 0, ARFGAP1 inh -1, MsrA act 1, ASAP1 inh 0, Rev-erbA mod 8, sPLA2-III inh 19*, sPLA2 confirm 4 and 535nm interf -22.
For CCOc1cc(NC(=S)NCc2ccccc2)c(OCC)cc1NC(=O)C(C)C the results were MsrA inh 0, ARFGAP1 inh 0, MsrA act -3, ASAP1 inh 0, Rev-erbA mod 2, sPLA2-III inh 20*, sPLA2 confirm 29*, 535nm interf -6 and BODIPY interf DR >122.
